Experiments:
Rotavirus [1] = assay: Antiviral activity against Rotavirus RF in human Caco-2 cells assessed as neutralization of virus in solution before its attachment after 72 hrs; format: functional, organism-based; conditions: Caco-2, 72 h
In short: (§1)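 Threefold dilutions from 0.5 mg/mL were co-incubated with rotavirus RF in trypsin-supplemented DMEM for 12 h at 37 °C, 5% CO2, before infecting monolayers. Results are mean % of virus-only control (n = 6) for each dilution. IC50 taken from the concentration–effect curve.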

[2] = Selectivity index, ratio of CC50 for human Caco-2 cells to IC50 for Rotavirus RF; format: functional
Rotavirus [3] = assay: Antiviral activity against Rotavirus RF infected in rhesus monkey MA104 cells assessed as neutralization of virus in solution before its attachment after 72 hrs; format: functional, organism-based; conditions: MA104, 72 h; in short: as §1
[4] = Selectivity index, ratio of CC50 for rhesus monkey MA104 cells to IC50 for Rotavirus RF; format: functional
Rotavirus [5] = assay: Antiviral activity against Rotavirus RF in rhesus monkey MA104 cells assessed as inhibition of infectivity following virus attachment after 72 hrs; format: functional, organism-based; conditions: MA104, 72 h
In short: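 Monolayers infected with rotavirus RF for 1 h at 37 °C in 5% CO2, then washed with unsupplemented DMEM and immediately given 3-fold serial dilutions from 0.5 mg/mL. Results are mean % of virus-only control absorbance (n = 6).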

H4 = assay: Cytotoxicity against human H4 cells after 72 hrs; format: functional; conditions: H4, 72 h
In short: (§2)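 H4 or Caco-2 cells (6 × 10⁶ per plate) treated with 3-fold serial dilutions from 0.5 mg/mL and held 72 h at 37 °C in a humidified incubator. Results are mean % of treated (n = 2) versus control (n = 24) absorbance.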

Caco-2 [6] = assay: Cytotoxicity against human Caco-2 cells after 72 hrs; format: functional; conditions: Caco-2, 72 h; in short: as §2
[7] = Cytotoxicity against rhesus monkey MA104 cells after 72 hrs; format: functional; conditions: Macaca mulatta, MA104, 72 h
[8] = Tumor selectivity index, ratio of CC50 for human H4 cells to CC50 for human Caco-2 cells; format: functional
In short: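 Ratio of 72 h crystal-violet CC50 in H4 cells to CC50 in Caco-2 cells.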

[9] = Tumor selectivity index, ratio of CC50 for human H4 cells to CC50 for rhesus monkey MA104 cells; format: functional
Caco-2 [10] = assay: Growth inhibition of human Caco-2 cells after 10 days; format: functional, cell-based; conditions: Caco-2, 240 h
In short: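 Caco-2 monolayers in DMEM/10% fetal bovine serum received 3-fold dilutions from 0.5 mg/mL, six wells per compound, for 10 days at 37 °C, humidified. Colonies counted in each well. Results are mean % colony number of treated (n = 2) versus control (n = 24) wells.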

[11] = Selectivity index, ratio of CC50 for rhesus monkey MA104 cells to IC50 for Rotavirus RF after attachment to MA104 cells

SMILES	IC50 (Rotavirus [1]) [µM]	Ratio CC50/IC50 [2]	IC50 (Rotavirus [3]) [µM]	Ratio CC50/IC50 [4]	IC50 (Rotavirus [5]) [µM]	CC50 (H4) [µM]	CC50 (Caco-2 [6]) [µM]	CC50 [7] [µM]	Ratio [8]	Ratio [9]	IC50 (Caco-2 [10]) [µM]	Ratio CC50/IC50 [11]
C=C1[C@@H](O)[C@@H](O)[C@@H](CO)O[C@H]1n1cc(C)c(=O)[nH]c1=O	2.46	28.61	2.46	85.8	7.03	1760	70.4	211	24.9	8.3	21.1	30.03
C=C1C=C[C@@H](CO)O[C@H]1n1cc(C)c(=O)[nH]c1=O					79.9	2.8	2000	480	0.0014	0.0058	79.9	5.99
C=C1C=C[C@@H](COC(c2ccccc2)(c2ccccc2)c2ccccc2)O[C@H]1n1cc(C)c(=O)[nH]c1=O					4.06	40.6	1020	244	0.04	0.16	0.4	60
Cc1cn([C@@H]2O[C@H](CO)[C@H](O)[C@H](O)C2=O)c(=O)[nH]c1=O	2.44	28.65	2.44	85.9	6.98	1750	69.9	210	25	8.3	0.7	30.03
Cc1cn([C@H]2C[C@H](N=[N+]=[N-])[C@@H](CO)O2)c(=O)[nH]c1=O [ZIDOVUDINE]		0.75	74.6	3.01	22.4							10.03
O=c1[nH]cc(F)c(=O)[nH]1 [FLUOROURACIL]						3840		231	10	16.67		

— ChEMBL document CHEMBL1149614, “Exomethylene pyranonucleosides: efficient synthesis and biological evaluation of 1-(2,3,4-trideoxy-2-methylene-beta-d-glycero-hex-3-enopyranosyl)thymine” (Bioorg Med Chem, 2007)
